Laboratory results published in ChEMBL document CHEMBL1131336, “Synthesis and serotonin receptor affinities of a series of trans-2-(indol-3-yl)cyclopropylamine derivatives” (J Med Chem, 1998).
pKi: −log10 of the molar value.

Experiments:
[1] = target: T1, 5-hydroxytryptamine receptor 2C (Homo sapiens, UniProt P28335); test: Binding affinity against the cloned human 5-hydroxytryptamine 2C receptor using [125I]DOI as the radioligand
T1 sequence (P28335 whole entry): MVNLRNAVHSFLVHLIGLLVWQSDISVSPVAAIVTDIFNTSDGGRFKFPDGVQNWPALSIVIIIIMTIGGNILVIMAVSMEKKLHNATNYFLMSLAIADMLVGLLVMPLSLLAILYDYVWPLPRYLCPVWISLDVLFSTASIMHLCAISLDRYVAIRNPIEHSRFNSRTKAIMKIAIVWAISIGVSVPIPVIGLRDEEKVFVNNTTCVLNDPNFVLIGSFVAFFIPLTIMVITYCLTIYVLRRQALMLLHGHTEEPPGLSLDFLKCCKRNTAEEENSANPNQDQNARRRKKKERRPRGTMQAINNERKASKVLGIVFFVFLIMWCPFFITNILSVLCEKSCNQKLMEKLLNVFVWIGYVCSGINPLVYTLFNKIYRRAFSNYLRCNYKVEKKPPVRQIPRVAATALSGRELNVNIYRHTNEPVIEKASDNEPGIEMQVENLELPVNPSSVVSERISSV
How it was run: (§1)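 AV12 hamster fibroblast membranes stably expressing the human receptor, with 0.07-0.15 nM [125I]DOI. Buffer is 10 µM pargyline, 9.75 mM MgCl2, 0.5 mM EDTA, 0.1% ascorbate and 50 mM Tris pH 7.4. Incubation 30 min at 37 °C with about 40 µg (5-HT2A) or 30 µg (5-HT2C) protein, then gamma counting. Nonspecific binding set with 1 µM ketanserin (2A) or 10 µM mianserin (2C).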

[2] = target: 5-hydroxytryptamine receptor 2A (Homo sapiens, UniProt P28223); test: Binding affinity against the cloned human 5-hydroxytryptamine 2A receptor using [125I]DOI as the radioligand; how it was run: as §1
5-hydroxytryptamine receptor 2A, sequence (P28223 whole entry): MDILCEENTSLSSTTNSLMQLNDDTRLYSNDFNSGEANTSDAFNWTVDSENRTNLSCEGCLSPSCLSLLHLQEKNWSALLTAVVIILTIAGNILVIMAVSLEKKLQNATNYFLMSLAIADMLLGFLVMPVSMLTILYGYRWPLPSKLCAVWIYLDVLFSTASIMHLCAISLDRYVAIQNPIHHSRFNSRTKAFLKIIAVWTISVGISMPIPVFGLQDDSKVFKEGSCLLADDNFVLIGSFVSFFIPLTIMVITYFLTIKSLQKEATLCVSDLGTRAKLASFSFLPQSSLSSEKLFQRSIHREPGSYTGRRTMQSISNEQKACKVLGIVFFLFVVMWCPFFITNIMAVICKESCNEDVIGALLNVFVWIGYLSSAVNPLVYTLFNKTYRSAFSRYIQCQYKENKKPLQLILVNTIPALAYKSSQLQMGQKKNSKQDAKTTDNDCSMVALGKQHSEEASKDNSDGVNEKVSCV

[3] = target: 5-hydroxytryptamine receptor 2B (Homo sapiens, UniProt P41595); test: Binding affinity against the cloned human 5-hydroxytryptamine 2B receptor using [3H]5-HT as the radioligand
5-hydroxytryptamine receptor 2B, sequence (P41595 whole entry): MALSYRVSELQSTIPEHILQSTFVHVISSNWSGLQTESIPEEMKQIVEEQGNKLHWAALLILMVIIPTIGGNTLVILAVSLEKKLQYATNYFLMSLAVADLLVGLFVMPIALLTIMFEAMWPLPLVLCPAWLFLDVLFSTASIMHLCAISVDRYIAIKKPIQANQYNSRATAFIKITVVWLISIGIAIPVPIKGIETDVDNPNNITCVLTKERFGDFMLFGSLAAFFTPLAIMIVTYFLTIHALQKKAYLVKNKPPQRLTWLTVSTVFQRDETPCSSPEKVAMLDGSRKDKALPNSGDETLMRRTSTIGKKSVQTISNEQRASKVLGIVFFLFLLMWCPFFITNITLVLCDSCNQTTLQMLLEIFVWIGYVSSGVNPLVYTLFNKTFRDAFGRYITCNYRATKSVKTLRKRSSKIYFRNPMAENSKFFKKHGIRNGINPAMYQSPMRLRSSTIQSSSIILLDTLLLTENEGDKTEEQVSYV
How it was run: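 Membranes come from AV12 hamster fibroblasts stably expressing the human receptor. About 2 nM [3H]-5-HT is used with drug dilutions spanning 6 log units, in 3 mM CaCl2, 10 µM pargyline, 50 mM Tris and 0.1% ascorbic acid, pH 7.4. Triplicate tubes with 100-150 µg protein, 15 min at 37 °C, PEI-soaked GF/B filtration. Nonspecific binding set with 10 µM 5-HT or 10 µM 1-naphthylpiperazine.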

[4] = target: T2, 5-hydroxytryptamine receptor 1A (Rattus norvegicus, UniProt P19327); test: Binding affinity against the 5-hydroxytryptamine 1A receptor labelled with [3H]8-OH-DPAT in rat hippocampal homogenates; assay type: tissue-based, Hippocampus
T2 sequence (P19327 whole entry): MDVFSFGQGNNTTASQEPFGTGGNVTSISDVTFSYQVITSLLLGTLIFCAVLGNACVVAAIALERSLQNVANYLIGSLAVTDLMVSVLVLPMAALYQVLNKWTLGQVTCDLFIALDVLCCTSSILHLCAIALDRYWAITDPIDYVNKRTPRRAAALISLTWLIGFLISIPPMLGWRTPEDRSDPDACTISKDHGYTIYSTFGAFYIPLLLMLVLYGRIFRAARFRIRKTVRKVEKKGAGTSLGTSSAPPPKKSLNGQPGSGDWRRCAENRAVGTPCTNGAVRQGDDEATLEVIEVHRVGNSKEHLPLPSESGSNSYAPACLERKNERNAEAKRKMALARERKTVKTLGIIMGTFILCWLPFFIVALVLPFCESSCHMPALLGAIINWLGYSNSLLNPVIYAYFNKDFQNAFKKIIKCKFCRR
How it was run: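 Buffer is 50 mM Tris HCl pH 7.4 with 0.5 mM Na2EDTA, 0.1% Na ascorbate and pargyline. Triplicate tubes with 200-400 µg protein, 15 min at 37 °C, GF/C filtration. Nonspecific binding set with 10 µM 5-HT.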

Row | Compound | pKi [1] | pKi [2] | pKi [3] | pKi [4]
1 | COc1ccc2[nH]cc(C3CC3N)c2c1 (stereo not drawn) | 7.75 | 7.51 | 7.42 | 7.40
2 | NC1CC1c1c[nH]c2ccc(F)cc12 (stereo not drawn) | 8.72 | 7.99 | 8.24 | 6.59
3 | COc1cccc2[nH]cc(C3CC3N)c12 (stereo not drawn) | 7.93 | 7.34 | 7.19 | –
4 | CC(CN)c1c[nH]c2ccccc12 (stereo not drawn) | 8.03 | 7.39 | 7.06 | –
5 | COc1ccc2[nH]cc(C(C)CN)c2c1 (stereo not drawn) | 9.00 | 8.66 | 8.08 | –
6 | N[C@H]1C[C@@H]1c1c[nH]c2ccccc12 | 7.67 | 6.88 | 7.03 | 6.09
7 | N[C@@H]1C[C@H]1c1c[nH]c2ccccc12 | 7.36 | 7.01 | 7.23 | 6.59
8 | NC1CC1c1c[nH]c2ccccc12 (racemic) | 7.52 | 6.79 | 7.23 | –
